Assay results of several laboratories.
Protocols differ between the studies behind these lines.

`OC[C@@H](O)[C@@H](O)[C@H](O)[C@H](O)CO` has a Papp A→B of 0.249 ×10⁻⁶ cm/s (Caco-2).
`Cl.Cl.O=C(CCN1CCCCC1)c1ccc(-c2ccc(C(=O)CCN3CCCCC3)cc2)cc1` gave an AUC(0-t) of 978 ng·h/mL (Sprague-Dawley rat, plasma; oral, 100 mg/kg).
`COC(=O)C(NC(=O)c1cn(CCCCCF)c2ccccc12)C(C)(C)C` (centres unmarked) has an AUC(0-t) of 37.7 ng·h/mL (male Sprague-Dawley rat, plasma; subcutaneous, 200 µg/kg).
`CC(C)(C)[C@H](NC(=O)[C@H](CCONC(=N)N)NC(=O)Cc1ccc(CNC(=N)N)cc1)C(=O)N[C@@H](CCONC(=N)N)C(=O)NCc1ccc(C(=N)N)cc1` has an AUC(0-t) of 2090 ng·h/mL (male Sprague-Dawley rat, plasma; intravenous, 1 mg/kg).
With `O=C(Nc1ccc2c(c1)B(O)OC2)c1ccc(Oc2ccccc2)cc1` the Papp was 0.82 ×10⁻⁶ cm/s (PAMPA; 200 µM, 5 h, pH 7.4).
`CCCCCCCCCCCC(=O)NC(C)(C)C(=O)N1CCC[C@H]1C(=O)NC(C)(C)C(=O)NC(C)(C)C(=O)N1CCC[C@H]1C(=O)NC(C)(C)C(=O)NC(C)(C)C(=O)N1CCC[C@H]1C(=O)N[C@@H](C)C(=O)NC(C)(C)C(=O)NCCC(=O)N[C@@H](C)C(=O)NC(C)(C)C(=O)NC(C)(C)C(=O)NCCC(=O)NC(C)(C)C(=O)NC(C)(C)C(=O)NC(C)(C)C(=O)N[C@@H](C)C(=O)NCCC(=O)O` has an IC50 of 1 µM (HCT-116; cell growth or viability, MTT; 24 h).
The Papp A→B of `CC[C@@H]1CN2CCc3c([nH]c4cccc(OC)c34)[C@H]2C[C@@H]1/C(=C\OC)C(=O)OC` is reported as 14.2 cm/s (Caco-2; pH 7.4).
With `O=C([O-])C(=O)[O-].[NH-][C@@H]1CCCC[C@H]1[NH-].[Pt+4]` (relative stereo) the AUC(0-inf) was 2540 ng·h/mL (rat, plasma; intravenous, 5 mg/kg).
The Cmax of `N=c1c2c(-c3ccccc3)c(-c3ccccc3)n(Cc3ccccc3)c2ncn1[C@H]1CC[C@H](O)CC1` is reported as 785 ng/mL (female minipig, plasma; oral, 2.5 mg/kg, single dose).
`O=c1c(O[C@@H]2O[C@H](CO)[C@@H](O)[C@H](O)[C@H]2O)c(-c2ccc(O)cc2)oc2cc(O)cc(O)c12` gave an IC50 of 36.6 µM (HCT-116; cell growth or viability, WST-1).
For `CN(C)C(=O)Oc1cc(OC(=O)N(C)C)cc(-c2cc3ccc(O)cc3o2)c1`, the AUC(0-t) was 589 ng·h/mL (male rat, plasma; intravenous, 5 mg/kg).
